According to ChEMBL document CHEMBL1144731, “Structure-dependent inhibition of bladder and pancreatic cancer cell growth by 2-substituted glycyrrhetinic and ursolic acid derivatives” (Bioorg Med Chem Lett, 2008):

Experiments:
Assay type in all cases: functional, cell-based
[1] = Cytotoxicity against human 253JBV cells
Method in brief: (§1)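 Cells seeded at 3×10^4 per well in DMEM:Ham's F-12 with 2.5% charcoal-stripped FBS and allowed 24 h to attach. Then exposed to DMSO vehicle or compound, with medium and compound renewed every 48 h. Cell number counted at set times on a Coulter particle counter. Triplicate runs; IC50 obtained by linear regression.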

[2] = Cytotoxicity against human KU7 cells; method in brief: as §1
PANC-1 = assay: Cytotoxicity against human Panc1 cells; method in brief: as §1
[3] = Cytotoxicity against human Panc28 cells; method in brief: as §1

Structure (SMILES) | IC50 [1] [µM] | IC50 [2] [nM] | IC50 (PANC-1) [µM] | IC50 [3] [µM]
CC1(C)C(=O)C(C#N)=C[C@]2(C)[C@H]3C(=O)C=C4[C@@H]5C[C@@](C)(C(=O)O)CC[C@]5(C)CC[C@@]4(C)[C@]3(C)CC[C@@H]12 | 6.1 | 5880 | 3.81 | 7.32
COC(=O)[C@@]1(C)CC[C@]2(C)CC[C@]3(C)C(=CC(=O)[C@@H]4[C@@]5(C)C=C(C#N)C(=O)C(C)(C)[C@@H]5CC[C@]43C)[C@@H]2C1 | 0.25 | 1590 | 1.22 | 1.8
COC(=O)[C@]12CC[C@@H](C)[C@H](C)[C@H]1C1=CC[C@@H]3[C@@]4(C)C=C(C(F)(F)F)C(=O)C(C)(C)[C@@H]4CC[C@@]3(C)[C@]1(C)CC2 | 0.17 | 470 | 0.65 | 1.13
COC(=O)[C@@]1(C)CC[C@]2(C)CC[C@]3(C)[C@H](C(=O)C=C4[C@@]5(C)C=C(I)C(=O)C(C)(C)[C@@H]5CC[C@]43C)[C@@H]2C1 | 3.62 | 2610 | 4.45 | 3.66
COC(=O)[C@]12CC[C@@H](C)[C@H](C)[C@H]1C1=CC[C@@H]3[C@@]4(C)CC[C@H](O)C(C)(C)[C@@H]4CC[C@@]3(C)[C@]1(C)CC2 [METHYL URSOLATE] | 6.13 | 8950 | 11.8 | 10.6
COC(=O)[C@]12CC[C@@H](C)[C@H](C)[C@H]1C1=CC[C@@H]3[C@@]4(C)C=C(I)C(=O)C(C)(C)[C@@H]4CC[C@@]3(C)[C@]1(C)CC2 | 4.9 | 6020 | 6.91 | 13.5
COC(=O)[C@@]1(C)CC[C@]2(C)CC[C@]3(C)C(=CC(=O)[C@@H]4[C@@]5(C)C=C(P(=O)(OC)OC)C(=O)C(C)(C)[C@@H]5CC[C@]43C)[C@@H]2C1 | 7.9 | 3730 | 6.11 | 8.14
COC(=O)[C@@]1(C)CC[C@]2(C)CC[C@]3(C)C(=CC(=O)[C@@H]4[C@@]5(C)C=C(S(C)(=O)=O)C(=O)C(C)(C)[C@@H]5CC[C@]43C)[C@@H]2C1 | 12 | 3340 | 7.69 | 9.75
COC(=O)[C@]12CC[C@@H](C)[C@H](C)[C@H]1C1=CC[C@@H]3[C@@]4(C)C=C(C#N)C(=O)C(C)(C)[C@@H]4CC[C@@]3(C)[C@]1(C)CC2 | 0.17 | 300 | 0.53 | 0.97
COC(=O)[C@@]1(C)CC[C@]2(C)CC[C@]3(C)C(=CC(=O)[C@@H]4[C@@]5(C)C=C(I)C(=O)C(C)(C)[C@@H]5CC[C@]43C)[C@@H]2C1 | 2.67 | 3040 | 4.08 | 12.8
COC(=O)[C@@]1(C)CC[C@]2(C)CC[C@]3(C)[C@H](C(=O)C=C4[C@@]5(C)C=C(C(F)(F)F)C(=O)C(C)(C)[C@@H]5CC[C@]43C)[C@@H]2C1 | 0.36 | 1370 | 0.68 | 1.13
COC(=O)[C@@]1(C)CC[C@]2(C)CC[C@]3(C)C(=CC(=O)[C@@H]4[C@@]5(C)C=C(C(F)(F)F)C(=O)C(C)(C)[C@@H]5CC[C@]43C)[C@@H]2C1 | 0.67 | 380 | 0.82 | 1.14
